# MrgX1 ag: agonists of human MrgX1 receptor, primary screen, HEK293 cells, Fluo-4 calcium flux; Mas-related G-protein coupled receptor member X1 (Homo sapiens), Q96LB2; Fluo-4 calcium fluorescence, agonist mode; hits give high values; AID 588627, 2011; 0.44% of 310,000 active; B-score at 10 µM;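 active means calcium response B-score plate-corrected fluorescence ratio at least 3 library SD, with starting fluorescence B-score inside 5 SD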
# Target sequence (Q96LB2 whole entry, looked up): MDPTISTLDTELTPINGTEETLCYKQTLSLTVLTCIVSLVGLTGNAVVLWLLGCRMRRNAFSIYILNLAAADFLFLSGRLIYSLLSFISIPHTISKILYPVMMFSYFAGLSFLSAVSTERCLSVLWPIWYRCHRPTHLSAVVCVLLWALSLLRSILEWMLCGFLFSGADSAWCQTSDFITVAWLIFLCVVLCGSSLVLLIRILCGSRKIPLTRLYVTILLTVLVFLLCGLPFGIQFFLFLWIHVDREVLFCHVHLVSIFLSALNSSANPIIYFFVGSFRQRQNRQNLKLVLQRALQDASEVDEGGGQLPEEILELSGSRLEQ
#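 Test system: HEK293 cells stably expressing human MrgX1 receptor; Input: fifteen thousand cells per well; Dosing: compound delivered in addition one of three; Schedule: overnight seeding, then 1 h dark dye loading; Technique: Fluo-4 NW calcium fluorescence; Measure: B-scored fluorescence response ratio; Controls: positive and negative controls per plate.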
# Hep lipid drop: inhibitors of hepatocyte lipid droplet formation, primary screen, imaging, high-throughput imaging, BODIPY stain. AML12 mouse hepatocytes, oleate lipid droplets. inhibition, % at 6.5 µM. 0.4% of 240,000 active. AID 1656, 2009;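 active means lipid droplet intensity inhibited by at least 50%, with more than 500 cells counted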
#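 Test system: AML12 hepatocytes (mouse); reagent: oleate loading, 100 µM; dosing: one dose, 6.5 µM compound; incubation: overnight exposure; signal: fluorescence imaging, 20x objective, two fields per well; read-out basis: % inhibition of corrected integrated BODIPY droplet signal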
# MrgX1 antagonist: antagonists of human MrgX1 receptor, primary screen, HEK293 cells, Fluo-4 calcium flux | Mas-related G-protein coupled receptor member X1 (Homo sapiens), Q96LB2 | 1.3% of 310,000 active | B-score at 10 µM | BAM8-22 antagonism; hits give low values;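 active means calcium-response B-score plate-corrected more than 3 library SD below zero, starting fluorescence within 5 deviations, no agonist response on first addition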;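 further: peak minus trough fluorescence over baseline after final BAM8-22 challenge near maximal dose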
# RGS4 inh: RGS4 inhibitors, primary screen, cell-based, HEK293 M3R inducible RGS4, calcium flux; Regulator of G-protein signaling 4 (Homo sapiens), P49798; Fluo-4 calcium flux; hits give high values; triggered by carbachol at its EC20; B-score at 10 µM; 0.45% of 310,000 active;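 active means B-score, a plate-corrected calcium signal, over three deviations above library mean, with baseline fluorescence within five deviations of library mean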;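 further: RGS4 expression induced by doxycycline in cells with stable M3 receptor; B-score is computed from the integrated fluorescence ratio over baseline after carbachol; higher B-score means a larger calcium signal and so more RGS4 inhibition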
# Target sequence (P49798 whole entry, looked up): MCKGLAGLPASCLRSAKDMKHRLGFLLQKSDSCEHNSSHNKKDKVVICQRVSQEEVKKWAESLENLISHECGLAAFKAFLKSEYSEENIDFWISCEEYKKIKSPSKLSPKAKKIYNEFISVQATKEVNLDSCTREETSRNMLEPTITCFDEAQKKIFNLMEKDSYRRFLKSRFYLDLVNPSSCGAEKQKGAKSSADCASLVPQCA
# RGS4 act: RGS4 potentiators or activators, primary screen, cell-based, HEK293 M3R inducible RGS4, calcium flux | B-score at 10 µM | AID 463111, 2010 | carbachol calcium flux Fluo4; hits give low values | 0.92% of 310,000 active;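 active means B-score of the integrated calcium signal more than 4 SD below the library mean, with starting fluorescence not abnormally high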;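 further: negative B-score means reduced calcium response which marks RGS4 activation or potentiation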
#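 test system = M3R-expressing HEK293 line, RGS4 induced by doxycycline | probe or stimulus = carbachol at ECmax as muscarinic agonist stimulus | timing = dye loading 30 min 37 °C, buffer rest 30 min RT | signal = calcium dye Fluo4 fluorescence | evaluation = B score from integrated fluorescence ratio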
# MrgX1 allo act: positive allosteric modulators of MrgX1, primary screen, HEK293 cells, Fluo-4 calcium flux | Mas-related G-protein coupled receptor member X1 (Homo sapiens), Q96LB2 | FDSS; hits give high values | B-score at 10 µM | 0.63% of 310,000 active | AID 588675, 2011;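 active means plate-corrected calcium response at least 3 library SD above typical, normal starting fluorescence, not activating the receptor alone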;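 further: compound read alongside a low EC10 to EC30 dose of BAM8-22 agonist; peak minus trough fluorescence over baseline measured at the second addition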
# Hep lipid conf: hepatocyte lipid droplet accumulation inhibitors, confirmation, imaging, AML12 mouse hepatocytes, single concentration, high-content; shares compounds with Hep lipid drop; BODIPY lipid droplet imaging; droplets induced with 100 µM oleic acid; inhibition, % at 5.2 µM; 65% of 870 active; AID 463183, 2010;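 active means inhibition of lipid droplet metric at least 50%, with more than 300 cells in each of four replicates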;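 further: plate controls were DMSO with oleic acid for no effect and 5 µM Triacsin-C for full effect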
# AML12 tox img: AML12 hepatocyte cytotoxicity, counter-screen for hepatic lipid droplet formation project, imaging, DAPI nuclear morphology imaging. shares compounds with Hep lipid drop. AML12 mouse hepatocytes; hits give high values; cells fed 100 µM oleate overnight. z-score at 5 µM. 3% of 870 active; in the data active means z-score above about 6.3;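 further: compound exposure lasted overnight at 37 °C before fixation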
# AML12 tox ATP: AML12 hepatocyte cytotoxicity, confirmation, cytotoxicity control for hepatic lipid droplet formation project, cell-based, single concentration. shares compounds with Hep lipid drop. AML12 mouse hepatocyte viability, ATP luminescence; cells loaded with 100 µM oleic acid. cytotoxicity, % at 50 µM. 530 tested, under 10 active. AID 463219, 2010;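 active means cytotoxicity above 50% in each of four replicates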;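 further: compound exposure lasted overnight at 37 °C before the ATP read; 0% = DMSO-treated cells and 100% = wells with no cells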
# Numbers without * were called inactive; i = inactive; ? = inconclusive; nt = not tested or not shown. An excerpt weighted towards active compounds, which were near 3.8% of everything screened.
SMILES,MrgX1 ag,Hep lipid drop,MrgX1 antagonist,RGS4 inh,RGS4 act,MrgX1 allo act,Hep lipid conf,AML12 tox img,AML12 tox ATP
O=C(O)c1cnc(-c2ccccc2)nc1C(F)(F)F,i,2,i,i,i,i,nt,nt,nt
CC1CCN(C2=C(NS(=O)(=O)c3ccc(Br)cc3)C(=O)c3ccccc3C2=O)CC1,i,60*,i,i,i,i,114*,-0.12,23
CS(=O)(=O)Nc1ccc(C(=O)Nc2ccccc2C(=O)NCc2ccco2)cc1,i,57*,i,i,i,i,-3,-0.51,nt
COc1ccccc1OCCCC(=O)Nc1nnc(C2CCCO2)s1 (configuration not stated),i,-9,i,i,i,i,nt,nt,nt
COC(=O)C1=C(C)NC(=O)C1(NC(=O)c1cccnc1)C(F)(F)F (configuration not stated),i,10,i,i,i,i,nt,nt,nt
Cc1ccc(-c2c(C(=O)NC(C)C)oc(=O)c3ccccc23)cc1,i,53*,i,i,i,i,7,-0.0095,nt
COc1ccc(-c2csc(NC(=O)c3ccccc3C(=O)O)n2)cc1,i,16,i,i,i,i,nt,nt,nt
Cc1ccc(C(=O)NCCNC(=O)c2ccc(C)nc2)cc1,i,56*,i,i,i,i,91*,-0.25,7
COC(=O)CCCC1=CC2=C(c3ccccc3)C(=O)C(C)(OC(=O)C3CCCC3)C(=O)C2=CN1C1CC1 (configuration not stated),i,-18,i,i,i,i,nt,nt,nt
COc1cc(/C=N/n2cnnc2)ccc1OC(=O)c1ccco1,i,-28,i,i,i,i,nt,nt,nt
COc1ccc(N(C(=O)CCl)C(C(=O)NCCc2ccccc2)c2cccs2)cc1Cl (configuration not stated),i,127*,i,i,i,i,?,34*,nt
COc1ccc(OC)c(NC(=O)Cc2coc3ccc4ccccc4c23)c1,i,51*,i,i,i,i,85*,0.52,12
O=S1(=O)N=C(Oc2cccc3ccccc23)c2ccccc21,i,66*,i,i,i,i,23,-0.32,nt
O=C(CC1(O)C(=O)Nc2ccccc21)c1cccnc1 (configuration not stated),i,11,i,i,i,i,nt,nt,nt
O=C(Nc1ccccc1)C1=C[C@@H](C2CCCCC2)C[C@@H](OCc2ccc(CO)cc2)O1,i,53*,i,i,i,i,65*,-0.34,8
CCCCCCn1c(COc2ccccc2F)nnc1SCC(=O)c1c(N)n(C)c(=O)n(C)c1=O,i,-19,i,i,i,i,nt,nt,nt
O=C(Oc1ccccc1)N1CCCC1,i,9,i,i,i,i,nt,nt,nt
COc1ccc(CN2CC(=O)N(c3ccc(C)c(C)c3)C2=S)cc1OC,i,-8,i,i,i,i,nt,nt,nt
CC(C)NC(=O)N1c2ccccc2Sc2ccccc21,i,nt,i,i,i,i,nt,nt,nt
CN1CCOC(=O)/C1=N/Nc1cc(Cl)ccc1Cl,i,4,i,i,i,i,nt,nt,nt
COc1ccc(F)cc1CN1CCN(c2ncnc3scc(-c4ccccc4)c23)CC1,i,56*,i,i,i,i,-3,0.65,nt
CCCCOc1ccc(NC(=O)Cn2c(=O)ccc3c(C)cc(C)nc32)cc1,i,66*,i,i,i,i,91*,-0.13,10
Cc1cccc(C)c1OC(=O)CN1C(=O)c2ccccc2C1=O,i,-1,i,i,i,i,nt,nt,nt
CC(Sc1nc(NCc2ccccc2)nc(N2CCOCC2)n1)C(=O)Nc1ccccc1 (configuration not stated),i,59*,i,i,i,i,99*,0.81,10
CCOc1ccc(CCNC(=O)C2CCN(S(=O)(=O)N3CCCCC3)CC2)cc1OCC,i,108*,i,i,i,i,105*,-0.36,nt
SMILES,MrgX1 ag,Hep lipid drop,MrgX1 antagonist,RGS4 inh,RGS4 act,MrgX1 allo act,Hep lipid conf,AML12 tox img,AML12 tox ATP
Cc1nc2ccccc2c(=O)n1NC(=O)C1CC1,i,-3,i,i,i,i,nt,nt,nt
Cc1ccc(-n2c(-c3ccncc3)n[nH]c2=S)c(C)c1,i,3,i,i,i,i,nt,nt,nt
Cc1cc(=O)oc2cc(OCC(=O)NC3CCN(Cc4ccccc4)CC3)c(Cl)cc12,i,63*,i,i,i,i,13,-1.2,nt
Cc1cccc(N(CC(=O)NCc2ccco2)C(=O)CNS(=O)(=O)c2ccc(F)cc2)c1,i,-7,i,i,i,i,nt,nt,nt
Cc1ccc(NC(=O)CSc2nc3ccccc3nc2N2CCCC2)cc1,i,70*,i,i,i,i,104*,0.86,4
Cc1[nH]n(-c2ccccc2)c(=O)c1N=Nc1ccc(Cl)cc1,i,54*,i,i,i,i,51,0.57,nt
CCSc1nnc(NC(=O)CCCOc2ccc(C)cc2)s1,i,8,i,i,i,i,nt,nt,nt
FC(F)(F)COc1nc(N2CCOCC2)nc(N(c2ccccc2)c2ccccc2)n1,i,51*,i,i,i,i,73*,0.91,-14
CC1CCCN(C2=C(NS(=O)(=O)c3ccc(Br)cc3)C(=O)c3ccccc3C2=O)C1 (configuration not stated),i,50*,i,i,i,i,112*,-1.2,23
CC1=C(/C=N/Nc2ccc([N+](=O)[O-])cc2[N+](=O)[O-])C(C)(C)CCC1,i,72*,i,i,i,i,115*,-0.82,-13
COc1cccc(/C=N/n2c(C3CCCCC3)n[nH]c2=S)c1,i,nt,i,i,i,i,nt,nt,nt
